Screening data as filed in PubChem.
E-selectin induc: induces E-selectin expression in human endothelial cells; HUVEC E-selectin immunofluorescence imaging; normalized: neutral wells 0, TNF-alpha wells 100; activation, % at 7.58 µM; 260,000 tested, 0.37% active; AID 686992;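 active = mean E-selectin-positive cell signal at least 10% of the positive control, reached in at least 60% of replicates, without over 20% cell loss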
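Assay system: HUVEC primary endothelial cells. Input: 3,000 HUVEC seeded per well. Doses: one compound dose added by pin transfer. Read-out basis: % PE-positive cells. Benchmarks: TNF-alpha high, DMSO low. Detection: immunofluorescence imaging. Buffer or medium: EGM-2, gelatin.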
SIRT5 inh: sirtuin-5 (human) deacylase inhibition | Q9NXA8 | Purified SirT5, succinyl-peptide AMC, trypsin-coupled fluorescence | inhibition, % at 15 µM | 330,000 tested, 1.1% active | AID 652115; in the data active = inhibition above about 15%
Target sequence (Q9NXA8 whole entry, looked up): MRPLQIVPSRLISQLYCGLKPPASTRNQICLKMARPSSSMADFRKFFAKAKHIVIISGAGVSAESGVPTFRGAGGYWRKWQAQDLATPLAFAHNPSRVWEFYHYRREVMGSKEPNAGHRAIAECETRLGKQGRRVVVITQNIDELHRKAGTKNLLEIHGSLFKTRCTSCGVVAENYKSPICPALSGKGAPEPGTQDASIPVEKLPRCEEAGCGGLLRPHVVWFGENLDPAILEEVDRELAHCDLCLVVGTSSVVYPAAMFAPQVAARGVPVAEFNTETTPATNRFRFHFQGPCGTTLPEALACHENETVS
DENV2 CPE rescue: protects cells from dengue virus 2 cytopathic effect; DENV2-infected cells, cytopathic effect rescue, plate reader; CPE inhibition, % at 9.99 µM; 350,000 tested, 1.7% active; AID 651640; in the data active = CPE inhibition above about 20%, passing the limit was not always enough; tested in BHK-21 cells;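 also: 0% = median of neutral control wells and 100% = median of positive control wells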
Active calls of the source: *; ? = inconclusive; / = no result given; ! = not active in a repeat. Compounds with a hit are over-represented: about 2.9% of the library has one in this group of screens.

SMILES	E-selectin induc	SIRT5 inh	DENV2 CPE rescue
COc1ccc(-n2c(Cc3cc(=O)[nH]c(=O)[nH]3)nnc2SCC(=O)N2CCCC2)cc1	0	/	-5
CN(Cc1ccccc1)C(=O)c1ccccc1NC(=O)c1ccccc1	/	0	/
CC(C)(CNC(=O)Cc1ccc(Br)cc1)N1CCOCC1	0	-2	1
CCCNC(=O)N(C)C[C@@H]1Oc2ncc(Br)cc2C(=O)N([C@H](C)CO)C[C@@H]1C	0	20*!	1
O=C(C[C@H]1C[C@@H]2c3cc(NS(=O)(=O)c4ccc(F)cc4)ccc3O[C@@H]2[C@@H](CO)O1)NCc1ccc(-c2ccccc2)cc1	0	17*	-5
Cc1noc(C)c1S(=O)(=O)Nc1ccc2c(c1)C(=O)N([C@H](C)CO)C[C@@H](C)[C@@H](CN(C)S(=O)(=O)c1ccc(F)cc1)OCCCC[C@@H](C)O2	0	3	2
O=C1NC[C@H](c2ccccc2)OC(=O)[C@H](Cc2ccc(F)cc2)C/C=C\C[C@@H]1CC(=O)N(CCO)Cc1ccccc1	0	4	-7
O=C(Cn1c(=O)oc2cc(S(=O)(=O)N3CCCCC3)ccc21)N1CCCCC1	/	-3	7
COc1ccc(S(=O)(=O)N(C)C[C@@H]2Oc3ccc(NC(=O)c4ccncc4)cc3C(=O)N([C@@H](C)CO)C[C@H]2C)cc1	-15	1	16
C[C@@H]1CN([C@H](C)CO)C(=O)c2cc(NC(=O)Nc3cccc4ccccc34)ccc2O[C@@H]1CN(C)C(=O)Nc1ccc2c(c1)OCO2	0	10	33*
Cc1cc(C)cc(NC(=O)Nc2ccc(-n3ccc(C(F)(F)F)n3)cc2)c1	46*	-1	-12
CCNC(=O)C[C@H]1C=C[C@@H](NC(=O)NC2CCCCC2)[C@H](CO)O1	0	2	-3
CN(C(=O)c1cccc(NC(=O)C2CCCN(C(=O)OC(C)(C)C)C2)c1)C1CCCC1 (stereo not drawn)	0	/	-4
CCOC(=O)c1cc(-c2ccccc2C)nn1Cc1cc(C)no1	1	/	32*
Cc1ccc(S(=O)(=O)Nc2ccc3c(c2)C(=O)N([C@@H](C)CO)C[C@@H](C)[C@H](CN(C)S(=O)(=O)c2ccc(F)cc2)OCCCC[C@@H](C)O3)cc1	0	18*	-1
CC(C)(C)OC(=O)N1CCC[C@@H]1C(=O)NCc1ccccc1	0	/	0
Cc1noc(C)c1NC(=O)Nc1ccc2c(c1)C(=O)N([C@H](C)CO)C[C@@H](C)[C@@H](CN(C)Cc1ccc(C(=O)Nc3ccccc3N)cc1)O2	/	19*	0
Cc1oc(/N=C/c2cccc3ccccc23)c(C#N)c1C	/	-3	-10
O=C(C1CCOCC1)N1C[C@H]2[C@@H](c3ccccc31)[C@@H](CO)N2C(=O)c1ccccc1	1	-1	97*
Cc1coc2c(C)c3oc(=O)c(CC(=O)N[C@@H](CC(C)C)C(=O)O)c(C)c3cc12	0	-4	5
C[C@@H]1CN([C@H](C)CO)C(=O)c2cc(NS(=O)(=O)c3ccccc3)ccc2O[C@@H](C)CCCCO[C@H]1CN(C)S(=O)(=O)c1cccs1	/	1	?
Cc1ccc(S(=O)(=O)N(C)C[C@@H]2OCCCC[C@H](C)Oc3ccc(NC(=O)Nc4ccc5c(c4)OCO5)cc3C(=O)N([C@H](C)CO)C[C@H]2C)cc1	/	7	1
CCN1C(=O)[C@@H]2[C@@H](c3ccc(-c4ccc(OC)cc4)cc3)N3CCCC[C@@]3(C(=O)OC)[C@@H]2C1=O	1	0	-1
O=C(C[C@@H]1CC[C@H]2[C@@H](COC[C@H](O)CN2C(=O)C2CCOCC2)O1)NCc1ccncc1	0	-1	-6
CC1CCCCC12NC(=O)N(CC(=O)NCc1ccccc1)C2=O (stereo not drawn)	0	-1	8
SMILES	E-selectin induc	SIRT5 inh	DENV2 CPE rescue
C=CCn1cnnc1SCC(=O)N(C1CCCCC1)C1CCS(=O)(=O)C1 (stereo not drawn)	0	0	-4
O=C(C[C@H]1C[C@@H]2c3cc(NC(=O)NC4CCCCC4)ccc3O[C@@H]2[C@@H](CO)O1)NCC(F)(F)F	1	2	-9
CC(C)NC(=O)Nc1cccc2c1O[C@@H](CN(C)Cc1ccc(C(=O)Nc3ccccc3N)cc1)[C@@H](C)CN([C@H](C)CO)C2=O	0	/	-11
CCOC(=O)C1=C(C)N=c2s/c(=C\c3ccc(OCC(=O)O)c(OC)c3)c(=O)n2C1c1ccc(OC)cc1 (stereo not drawn)	1	8	9
COc1ccc(S(=O)(=O)N(C)C[C@@H]2Oc3ccc(NC(=O)C4CCCCC4)cc3CC(=O)N([C@@H](C)CO)C[C@@H]2C)cc1	2	-4	28*
NC(=O)CC(NC(=O)c1ccc(Br)cc1)c1ccc(NCCc2ccc(F)cc2)c([N+](=O)[O-])c1 (stereo not drawn)	0	/	1
C#CCOCCOCCOCCNc1nc(N2CCN(C(=O)[C@H](CCC(=O)O)n3cc([C@@H](N)CO)nn3)CC2)nc(N2CCN(C(=O)[C@H](CCC(=O)O)n3cc([C@@H](N)CCSC)nn3)CC2)n1	0	11	12
O=C(Nc1nc2c(Cl)c(Cl)ccc2s1)C1CC1	/	-3	-8
O=C(C[C@@H]1C=C[C@H](NC(=O)Nc2ccccc2F)[C@@H](CO)O1)NCc1ccc(-c2ccccc2)cc1	1	2	19
CCOP(=O)(c1ccccc1)C(O)c1ccc([N+](=O)[O-])cc1 (stereo not drawn)	0	-1	39*
CN(Cc1ccccn1)C(=O)C1CCC(=O)N(Cc2cccc(F)c2)C1 (stereo not drawn)	/	9	-2
COc1ccc(-c2ccc([C@H]3[C@@H](C#N)N[C@@H]3CO)cc2)cc1	0	1	7
C[C@@H]1CN([C@@H](C)CO)C(=O)c2cc(Br)cnc2O[C@H]1CN(C)Cc1cccnc1	0	36*!	-1
COc1cccc(CNC(=O)[C@H]2CCCN2C(=O)[C@H]2CCCN2)c1	0	/	0
C=CC(C)(O)CCC=C(C)C (stereo not drawn)	/	0	101*
O=C(Cc1ccccn1)N1CC(=O)N2[C@H](CO)[C@@H](c3ccc(C#CC4CCCCC4)cc3)[C@@H]2C1	0	2	26*
O=C(Nc1ccc(Cl)c(Cl)c1)N[C@@H]1CC[C@@H](CCn2cc(C3CCCC3)nn2)O[C@@H]1CO	0	-3	-1
CN(C)c1cccc(C(=O)Nc2cc(C(F)(F)F)ccc2-n2cnc3ccccc32)c1	/	/	25*
CC(C)NC(=O)c1nn2c(C(F)(F)F)cc(-c3ccco3)nc2c1Cl	2	1	10
Cc1c(C(=O)Nc2ccncc2)oc2c1C(=O)CC(C)(C)C2	/	-2	0
CCC(=O)Nc1ccc2c(c1)OC[C@H](C)N(C(=O)CC)C[C@@H](C)[C@@H](OC)CN(C)C2=O	0	/	/
CN(C)C(=O)c1ccc(-c2ccc([C@@H]3[C@@H](CO)N(C(=O)C4CCC4)[C@H]3C#N)cc2)cc1	1	1	50*
COc1ccccc1C#Cc1cnc2c(c1)C(=O)N([C@@H](C)CO)C[C@H](C)[C@@H](CN(C)C)O2	0	31*	-1
Cc1ccc2nc(NC3=NC(CC(=O)O)C(=O)N3)nc(C)c2c1 (stereo not drawn)	-2	44*	-1
CCCCn1c(N)c(N(CCOC)C(=O)c2ccc(Br)o2)c(=O)[nH]c1=O	/	-5	?
CO[C@H]1CN(C)C(=O)c2ccc(NC(=O)c3nc4ccccc4s3)cc2OC[C@@H](C)NC[C@@H]1C	0	15	-3
COc1cc(C(=O)NNC(=O)C2CCC2)cc(OC)c1OC	/	25*	5
